Assay results: ChEMBL document CHEMBL2021796, “Synthesis and biological evaluation of a series of thieno-expanded tricyclic purine 2'-deoxy nucleoside analogues” (Bioorg Med Chem, 2012)

Tested on: Vaccinia virus
Experiment: Antiviral activity against Vaccinia virus infected in HEL cells assessed as inhibition of virus-induced cytopathogenicity
Format: functional, organism-based
Conditions: Orthopoxvirus vaccinia
In short: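 Confluent HEL, Vero or HeLa monolayers were infected with 100 CCID50 of virus while exposed to fivefold serial dilutions of compound. Virus-induced cytopathicity was scored when it reached completion in untreated infected controls. The EC50 is the concentration that inhibits cytopathicity by 50%.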

Row | Structure (SMILES) | EC50 [µM]
1 | Nc1nc2c(sc3ncn([C@H]4C[C@H](O)[C@@H](CO)O4)c32)c(=O)[nH]1 | > 100
2 | Nc1ncnc2c1sc1ncn([C@H]3C[C@H](O)[C@@H](CO)O3)c12 | > 20
3 | NC(=O)c1ncn([C@@H]2O[C@H](CO)[C@@H](O)[C@H]2O)n1 [RIBAVIRIN] | > 250
